Molecular target: T1, SvAS (fused anthranilate synthase, SvTrpEG) (Streptomyces venezuelae, UniProt O30589)
T1 sequence (O30589 1-623): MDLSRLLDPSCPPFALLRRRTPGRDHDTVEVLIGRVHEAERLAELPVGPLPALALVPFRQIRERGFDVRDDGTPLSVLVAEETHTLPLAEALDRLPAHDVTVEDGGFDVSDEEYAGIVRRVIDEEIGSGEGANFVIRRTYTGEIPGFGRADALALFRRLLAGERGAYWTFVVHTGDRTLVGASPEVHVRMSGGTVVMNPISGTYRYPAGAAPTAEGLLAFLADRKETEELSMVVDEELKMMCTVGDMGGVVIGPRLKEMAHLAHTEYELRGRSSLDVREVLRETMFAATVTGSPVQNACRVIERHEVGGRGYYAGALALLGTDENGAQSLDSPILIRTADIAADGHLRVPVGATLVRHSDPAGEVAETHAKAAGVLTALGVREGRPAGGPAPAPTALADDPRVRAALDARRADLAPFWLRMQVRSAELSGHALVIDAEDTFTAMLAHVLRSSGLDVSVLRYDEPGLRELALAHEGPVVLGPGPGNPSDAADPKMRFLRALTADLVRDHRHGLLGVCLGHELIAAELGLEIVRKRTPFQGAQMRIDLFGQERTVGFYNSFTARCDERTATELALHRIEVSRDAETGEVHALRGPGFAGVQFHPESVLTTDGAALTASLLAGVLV
Format: biochemical
How it was run: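 His-tagged SvAS expressed in E. coli BL21(DE3)pLysS and purified on Ni-NTA. Assays at 30°C in 50 mM Tricine pH 7.5 with 12.5 mM MgCl2, 10 μg enzyme, 20 mM glutamine (saturating), 0.39–100 μM chorismate, and 2.5, 5, 10 or 20 μM test compound. Anthranilate fluorescence (ex 315/em 395 nm) converted via standard curve. Lineweaver-Burk plot assigned inhibition type; Ki from fit to that equation.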

- Ki: 11.1 ± 0.1 µM
Compound: N[C@@H](Cc1c[nH]c2ccccc12)C(=O)O [tryptophan]
